Results on one molecule are retold here after ChEMBL document CHEMBL4765452, “Discovery of (E)-N-(4-methyl-5-(3-(2-(pyridin-2-yl)vinyl)-1H-indazol-6-yl)thiazol-2-yl)-2-(4-methylpiperazin-1-yl)acetamide (IHMT-TRK-284) as a novel orally available type II TRK kinase inhibitor capable of overcoming multiple resistant mutants” (Eur J Med Chem, 2020).

Series [1] addresses T1, BDNF/NT-3 growth factors receptor (Homo sapiens, UniProt Q16620). The experiment in a line: Inhibition of TEL fused wild type TRKB (unknown origin) transfected in mouse BaF3 cells assessed as reduction in phosphorylation at Y515 residue after 2 hrs by Western blot analysis. It counts as cell-based. The procedure, abridged: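 Isogenic BaF3 lines, made in-house, grown in RPMI 1640 with 10% FBS and 1% penicillin/streptomycin at 37 °C under 5% CO2. Serially diluted compound added for 2 h. Cells collected and lysed, and lysates analysed by western blotting for phospho-TRK. EC50 derived from the blots.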
In general terms: Immunoblotting shows a protein as a band on a membrane.
Target sequence in this assay (Q16620 whole entry, the tested form may be a part): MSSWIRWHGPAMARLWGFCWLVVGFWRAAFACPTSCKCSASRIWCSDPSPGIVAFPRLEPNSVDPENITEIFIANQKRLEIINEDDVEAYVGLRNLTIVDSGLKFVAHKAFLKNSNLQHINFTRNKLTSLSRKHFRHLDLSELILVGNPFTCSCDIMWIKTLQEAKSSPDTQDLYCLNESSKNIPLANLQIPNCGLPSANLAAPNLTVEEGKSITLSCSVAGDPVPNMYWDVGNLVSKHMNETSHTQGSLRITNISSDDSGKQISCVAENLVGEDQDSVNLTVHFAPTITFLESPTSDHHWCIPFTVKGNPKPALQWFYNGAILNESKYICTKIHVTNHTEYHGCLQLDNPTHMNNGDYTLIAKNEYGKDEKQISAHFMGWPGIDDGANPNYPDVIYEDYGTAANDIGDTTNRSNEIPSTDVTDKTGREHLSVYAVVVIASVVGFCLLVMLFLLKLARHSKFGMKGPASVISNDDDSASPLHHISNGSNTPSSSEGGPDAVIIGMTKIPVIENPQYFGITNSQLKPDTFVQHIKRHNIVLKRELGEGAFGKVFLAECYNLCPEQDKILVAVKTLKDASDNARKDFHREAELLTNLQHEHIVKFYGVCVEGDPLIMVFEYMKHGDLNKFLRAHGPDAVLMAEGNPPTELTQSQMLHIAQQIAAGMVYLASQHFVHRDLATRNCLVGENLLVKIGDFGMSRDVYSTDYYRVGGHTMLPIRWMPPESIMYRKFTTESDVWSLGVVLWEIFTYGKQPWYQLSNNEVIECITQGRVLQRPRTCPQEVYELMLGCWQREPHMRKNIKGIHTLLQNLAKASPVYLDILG

Series [2] can be described thus: Toxicity in mouse xenografted with human […] cells assessed as effect on body weight at 40 to 80 mg/kg, po administered once daily for 10 days. Type of series: organism-based. As to conditions: in vivo, 240 h, dose 40-80 mg/kg/day, time 10 day. The procedure, abridged: (§1)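 nu/nu mice were given subcutaneous right-flank implants in 1:1 DMEM/matrigel: 1 million BaF3 fusion cells or 5 million KM-12-LUC cells. Oral gavage started at 150–200 mm3 (xenograft) or 200–400 mm3 (allograft). Dosing used 40 or 80 mg/kg in HKI vehicle (0.5% methylcellulose/0.4% Tween 80 in ddH2O), with 5 mice per group. Body weight was recorded daily and behaviour observed.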
In general terms: A xenograft is tissue or cells of one species grown in another, often human tumour cells in immunodeficient mice.

Series [3] in a line: Half life in mouse at 10 mg/kg, po. It counts as ADME, organism-based. As to conditions: in vivo.
Series [4] deals with BaF3. The experiment in a line: Antitumor activity against mouse BAF3 cells harboring TEL fused TRKC allografted in nude mouse assessed as tumor growth inhibition at 80 mg/kg, po administered once daily for 10 days relative to control. It counts as functional. The note with it: 240 h, time 10 day, read-out: TGI. The procedure, abridged:
(§2)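 Nu/nu mice given 1 million BaF3 cells (TEL-TRKA, TEL-TRKB, TEL-TRKC, LMNA-TRKA-F589L or LMNA-TRKA-G667S) in DMEM, 1:1 with matrigel, injected subcutaneously into the right flank; oral gavage began at 200–400 mm³, 5 mice per group, compound in 0.5% methylcellulose/0.4% Tween 80 in ddH₂O, 10 days; tumor volume [(W²×L)/2] and body weight recorded daily; TGI versus vehicle.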

Series [5] in a line: Toxicity in mouse xenografted with mouse BAF3 cells harboring TEL fused TRKB assessed as effect on body weight at 40 to 80 mg/kg, po administered once daily for 10 days. It counts as organism-based. As to conditions: in vivo, 240 h, dose 40-80 mg/kg/day, time 10 day. The gist of the method: as §1
Series [6] has as its target T1, BDNF/NT-3 growth factors receptor. Description: Inhibition of human TRKB assessed as remaining enzyme activity at 1 uM by Kinomescan method relative to control.
Target sequence in this assay (Q16620 32-822 limits assumed): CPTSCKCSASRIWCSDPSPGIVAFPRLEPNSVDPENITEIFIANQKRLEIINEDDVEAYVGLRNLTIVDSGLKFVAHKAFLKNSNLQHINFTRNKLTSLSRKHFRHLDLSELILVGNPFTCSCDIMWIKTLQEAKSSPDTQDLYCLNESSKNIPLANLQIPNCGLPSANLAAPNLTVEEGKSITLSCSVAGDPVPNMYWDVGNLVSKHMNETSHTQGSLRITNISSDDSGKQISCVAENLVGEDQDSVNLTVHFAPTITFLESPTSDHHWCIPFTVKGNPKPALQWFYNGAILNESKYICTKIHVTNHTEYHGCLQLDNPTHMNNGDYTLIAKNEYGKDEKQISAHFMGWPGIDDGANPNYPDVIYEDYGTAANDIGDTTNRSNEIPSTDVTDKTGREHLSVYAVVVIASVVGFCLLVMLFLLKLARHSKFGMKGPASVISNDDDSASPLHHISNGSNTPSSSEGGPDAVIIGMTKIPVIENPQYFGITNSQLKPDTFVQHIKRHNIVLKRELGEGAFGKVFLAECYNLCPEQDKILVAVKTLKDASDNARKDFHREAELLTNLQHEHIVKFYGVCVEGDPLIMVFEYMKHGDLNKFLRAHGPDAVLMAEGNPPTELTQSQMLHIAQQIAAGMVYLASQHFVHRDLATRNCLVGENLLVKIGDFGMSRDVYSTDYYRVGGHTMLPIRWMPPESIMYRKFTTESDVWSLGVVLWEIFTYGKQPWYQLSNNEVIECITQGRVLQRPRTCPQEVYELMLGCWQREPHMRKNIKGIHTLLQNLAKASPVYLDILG
Series [7] can be described thus: Apparent clearance in Beagle dog at 5 mg/kg, po. The note with it: in vivo, read-out: CLz/F (converted). It counts as ADME, organism-based, Canis lupus familiaris.
Series [8] in a line: Toxicity in mouse xenografted with mouse BAF3 cells harboring […] TRKA-F589L mutant assessed as effect on abnormal behaviour at 40 to 80 mg/kg, po administered once daily for 10 days. Type of series: organism-based. As to conditions: in vivo, 240 h, dose 40-80 mg/kg/day, time 10 day. The gist of the method:
as §1

For series [9], the target named is T2, High affinity nerve growth factor receptor (Homo sapiens, UniProt P04629). Description: Inhibition of TRKA in human KM-12-LUC cells assessed as reduction in TRKA phosphorylation at Y490 residue at 0.01 uM after 2 hrs by Western blot analysis. Type of series: cell-based. As to conditions: KM12-Luc. The gist of the method: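 KM-12-LUC cells cultured in RPMI 1640 with 10% FBS and 1% penicillin/streptomycin. Serially diluted compound applied for 2 h. Cells collected and lysed, and lysates analysed by western blotting for phospho-TRKA Y490, AKT T308/S473 and ERK1/2 T202/Y204.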
Target sequence in this assay (P04629 33-796 limits assumed): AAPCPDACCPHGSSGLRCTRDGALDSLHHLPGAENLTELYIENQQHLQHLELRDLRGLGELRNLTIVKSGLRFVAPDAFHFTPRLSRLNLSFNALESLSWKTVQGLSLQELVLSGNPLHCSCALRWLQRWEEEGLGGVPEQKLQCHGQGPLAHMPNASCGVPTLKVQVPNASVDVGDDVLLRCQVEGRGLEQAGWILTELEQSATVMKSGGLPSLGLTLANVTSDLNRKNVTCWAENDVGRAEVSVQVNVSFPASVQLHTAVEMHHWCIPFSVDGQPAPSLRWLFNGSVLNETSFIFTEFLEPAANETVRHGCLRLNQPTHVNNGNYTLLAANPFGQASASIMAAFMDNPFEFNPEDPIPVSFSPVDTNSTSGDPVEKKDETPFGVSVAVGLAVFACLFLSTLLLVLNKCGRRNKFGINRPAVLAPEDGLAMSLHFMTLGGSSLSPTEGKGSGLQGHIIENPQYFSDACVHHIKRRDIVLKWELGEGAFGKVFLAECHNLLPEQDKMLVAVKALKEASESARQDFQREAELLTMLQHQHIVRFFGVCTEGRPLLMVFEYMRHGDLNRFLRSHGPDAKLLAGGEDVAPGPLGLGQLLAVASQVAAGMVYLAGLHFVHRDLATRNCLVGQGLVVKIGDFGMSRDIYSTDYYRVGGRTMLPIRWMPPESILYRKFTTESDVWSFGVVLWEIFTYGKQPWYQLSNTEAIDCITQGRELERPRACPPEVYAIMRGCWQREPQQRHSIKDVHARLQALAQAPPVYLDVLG

Series [10] can be described thus: Toxicity in mouse xenografted with mouse BAF3 cells harboring TEL fused TRKB assessed as effect on animals behaviour at 40 to 80 mg/kg, po administered once daily for 10 days. Type of series: organism-based. As to conditions: in vivo, 240 h, dose 40-80 mg/kg/day, time 10 day. The procedure, abridged: as §1
The test system of series [11] is BaF3. Description: Antitumor activity against mouse BAF3 cells harboring TEL fused TRKB allografted in nude mouse assessed as tumor growth inhibition at 80 mg/kg, po administered once daily for 10 days relative to control. Type of series: functional. The note with it: 240 h, time 10 day, read-out: TGI. The procedure, abridged: as §2
Series [12] in a line: Half life in Sprague-Dawley rat at 1 mg/kg, iv. It counts as ADME, organism-based. The note with it: in vivo.
Series [13] has as its target T2, High affinity nerve growth factor receptor. The experiment in a line: Inhibition of TRKA in human KM-12-LUC cells assessed as reduction in ERK1/2 phosphorylation at T202/Y204 residues after 2 hrs by Western blot analysis. Type of series: cell-based, KM12-Luc. The gist of the method: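 KM-12-LUC (TPM3-TRKA fused colon cancer cells) grown in RPMI 1640 with 10% FBS and 1% penicillin/streptomycin at 37 °C under 5% CO2. Serially diluted compound added for 2 h. Lysates western blotted for phospho-AKT (T308/S473) and phospho-ERK1/2 (T202/Y204).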
Target sequence in this assay (P04629 whole entry): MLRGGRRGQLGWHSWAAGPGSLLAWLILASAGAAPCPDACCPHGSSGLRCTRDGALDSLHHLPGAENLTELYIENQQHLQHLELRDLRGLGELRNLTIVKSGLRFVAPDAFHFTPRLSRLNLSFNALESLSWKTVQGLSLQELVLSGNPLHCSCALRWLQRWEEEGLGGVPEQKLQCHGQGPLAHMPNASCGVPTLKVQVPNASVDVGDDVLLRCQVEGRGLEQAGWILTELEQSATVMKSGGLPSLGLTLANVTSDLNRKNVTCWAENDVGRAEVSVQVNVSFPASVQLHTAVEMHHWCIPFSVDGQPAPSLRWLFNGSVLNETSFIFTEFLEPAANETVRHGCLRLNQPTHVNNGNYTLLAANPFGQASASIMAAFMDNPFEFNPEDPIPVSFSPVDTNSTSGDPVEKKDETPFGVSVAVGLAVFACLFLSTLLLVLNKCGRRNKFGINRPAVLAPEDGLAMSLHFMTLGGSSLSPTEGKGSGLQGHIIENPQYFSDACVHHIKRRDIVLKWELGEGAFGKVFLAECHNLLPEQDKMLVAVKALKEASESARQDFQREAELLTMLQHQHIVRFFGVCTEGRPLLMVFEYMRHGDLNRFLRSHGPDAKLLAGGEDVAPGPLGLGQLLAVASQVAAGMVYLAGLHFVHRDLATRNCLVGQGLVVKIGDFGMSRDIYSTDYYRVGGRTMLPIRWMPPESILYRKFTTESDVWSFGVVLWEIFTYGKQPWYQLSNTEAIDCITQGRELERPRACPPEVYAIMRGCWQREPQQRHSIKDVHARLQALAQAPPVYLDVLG

In series [14] the test system is KM12-Luc. The experiment in a line: Antitumor activity against human […] cells xenografted in nude mouse assessed as tumor growth inhibition administered orally once daily for 10 days relative to control. Type of series: functional, cell-based. The note with it: dose 40-80 mg/kg/day, time 10.0 day. The gist of the method: (§3)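 Nu/nu mice given 5 million KM-12-LUC cells in DMEM, 1:1 with matrigel, injected subcutaneously into the right flank; oral gavage started at tumor size 150–200 mm³, 5 mice per group, compound in 0.5% methylcellulose/0.4% Tween 80 in ddH₂O; body weight and tumor volume [(W²×L)/2] measured daily; TGI versus vehicle.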

In series [15] the test system is BaF3. Description: Antitumor activity against mouse BAF3 cells harboring TEL fused TRKC allografted in nude mouse assessed as tumor growth inhibition at 40 mg/kg, po administered once daily for 10 days relative to control. Type of series: functional. The note with it: 240 h, time 10 day, read-out: TGI. The gist of the method: as §2
Series [16] in a line: Antitumor activity against human […] cells xenografted in nude mouse assessed as tumor growth inhibition at 80 mg/kg, po administered once daily for 10 days relative to control. It counts as functional. As to conditions: KM12-Luc, 240 h, time 10 day, read-out: TGI. The gist of the method: as §3
In series [17] the test system is BaF3. The experiment in a line: Antitumor activity against mouse BAF3 cells harboring LMNA fused TRKA-F589L mutant allografted in nude mouse assessed as tumor growth inhibition at 40 mg/kg, po administered once daily for 10 days relative to control. Type of series: functional. As to conditions: 240 h, time 10 day, read-out: TGI. The gist of the method: as §2
Series [18] addresses Platelet-derived growth factor receptor beta (Homo sapiens, UniProt P09619). The experiment in a line: Inhibition of TEL fused PDGFRbeta (unknown origin) transfected in mouse BAF3 cells assessed as growth inhibition after 72 hrs by CCK8 assay. It counts as cell-based. The procedure, abridged:
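TEL-fusion isogenic BaF3 lines were built in-house and grown in RPMI 1640 with 10% FBS and 1% penicillin/streptomycin at 37 °C under 5% CO2. Cells were spun down before use.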
On the technique in general: Tetrazolium dyes change colour on reduction, which living cells bring about.

A short description of series [19]: AUC (0 to t) in Beagle dog at 5 mg/kg, po. Type of series: ADME, organism-based, Canis lupus familiaris. Also noted: dose 5 mg/kg. The note with it: in vivo. The procedure, abridged:
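Intravenous and oral arms were run in parallel in each species (mice, Sprague Dawley rats, beagle dogs). Exposure is reported as AUC0-t in ng/mL·h.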

The nature of series [20]: Oral bioavailability in Beagle dog at 5 mg/kg. Type of series: ADME, organism-based, Canis lupus familiaris. As to conditions: in vivo. The gist of the method: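 Single-dose PK in mice, Sprague Dawley rats and beagle dogs, given i.v. (1 mg/kg) or p.o. (10 mg/kg mice and rats; 5 mg/kg dogs). AUC0-t, T1/2, Tmax and oral bioavailability (F) derived from plasma profiles.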

In series [21] the test system is High affinity nerve growth factor receptor (Homo sapiens), P04629 [G595R]. Description: Inhibition of LMNA fused TRKA G595R mutant (unknown origin) transfected in mouse BAF3 cells assessed as growth inhibition after 72 hrs by CCK8 assay. It counts as cell-based.
High affinity nerve growth factor receptor (Homo sapiens), P04629 [G595R], sequence (P04629 whole entry G595R, looked up, the tested form may be a part): as the sequence (P04629 whole entry) above, with G595R counted along it
A short description of series [22]: Toxicity in mouse xenografted with mouse BAF3 cells harboring […] TRKA-G667S mutant assessed as effect on body weight at 40 to 80 mg/kg, po administered twice daily for 10 days. As to conditions: in vivo, 240 h, dose 40-80 mg/kg, time 10 day. Type of series: organism-based. The procedure, abridged: as §1

The source made the active and inactive calls. No cut-off for these calls is given here.

The EC50 is the concentration giving half of the maximal effect. As a reminder, the GI50 is the concentration giving 50% growth inhibition. One may read the AUC(0-t) as the area under the concentration-time curve up to a stated or last time point. Read a high AUC(0-t) as more exposure. Broadly, the bioavailability is the share of a dose that reaches the circulation, judged against a reference dose that is usually intravenous. High values mean good availability, low ones poor availability.

Platelet-derived growth factor receptor beta, sequence (P09619 whole entry, the tested form may be a part): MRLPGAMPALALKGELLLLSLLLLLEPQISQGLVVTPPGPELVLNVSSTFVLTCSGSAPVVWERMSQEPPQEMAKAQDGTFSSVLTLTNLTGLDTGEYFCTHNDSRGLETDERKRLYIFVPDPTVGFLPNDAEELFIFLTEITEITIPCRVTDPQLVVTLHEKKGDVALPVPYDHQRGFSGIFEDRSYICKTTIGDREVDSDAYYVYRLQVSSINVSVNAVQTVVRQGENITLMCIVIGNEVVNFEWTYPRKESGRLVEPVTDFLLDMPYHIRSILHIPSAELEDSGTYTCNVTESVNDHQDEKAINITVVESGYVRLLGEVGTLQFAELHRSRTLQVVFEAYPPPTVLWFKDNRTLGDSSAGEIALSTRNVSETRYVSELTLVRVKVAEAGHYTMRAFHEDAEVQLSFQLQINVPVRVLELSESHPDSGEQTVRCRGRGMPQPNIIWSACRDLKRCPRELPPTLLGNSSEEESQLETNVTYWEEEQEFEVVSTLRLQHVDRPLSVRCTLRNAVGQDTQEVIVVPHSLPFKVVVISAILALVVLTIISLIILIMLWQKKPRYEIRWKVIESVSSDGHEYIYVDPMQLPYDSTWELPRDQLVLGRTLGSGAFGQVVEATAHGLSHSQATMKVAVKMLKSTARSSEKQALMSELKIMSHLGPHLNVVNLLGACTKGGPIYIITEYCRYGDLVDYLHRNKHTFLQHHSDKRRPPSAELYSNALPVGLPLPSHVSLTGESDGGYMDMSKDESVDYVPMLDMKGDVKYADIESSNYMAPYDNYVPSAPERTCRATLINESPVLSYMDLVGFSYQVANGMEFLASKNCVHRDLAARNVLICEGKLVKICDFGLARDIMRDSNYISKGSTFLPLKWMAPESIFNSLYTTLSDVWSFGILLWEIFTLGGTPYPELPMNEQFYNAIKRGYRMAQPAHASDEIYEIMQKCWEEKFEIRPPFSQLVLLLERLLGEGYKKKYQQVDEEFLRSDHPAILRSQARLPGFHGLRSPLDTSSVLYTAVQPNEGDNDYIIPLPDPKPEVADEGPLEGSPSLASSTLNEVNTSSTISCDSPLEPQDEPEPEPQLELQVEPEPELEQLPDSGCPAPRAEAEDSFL

Regarding `Cc1nc(NC(=O)CN2CCN(C)CC2)sc1-c1ccc2c(/C=C/c3ccccn3)n[nH]c2c1`, the EC50 in [1] was 69 nM; in [13], less than 30 nM. The Activity result in [2] is “Non-Toxic”; in [5] it was “Non-Toxic”; in series [6], 0.05%; in [8], “Non-Toxic”; in [10], “Non-Toxic”; in series [14], “Dose-dependent effect”. Moreover, the Activity result in [22] is “Non-Toxic”. Also, the results for the t1/2 in series [3] and in series [12] were 3.4 h and 2.7 h, respectively. The inhibition in vivo at 80 mg/kg/day in [4] came out at 57.5%; in series [11], 92.7%; in [16] it was 94.7%. Further, in series [7], the CL/F was 140 mL/min/kg. Moreover, in series [9], the inhibition entry is “Active”. Besides, the inhibition in vivo at 40 mg/kg/day is 40.6% in series [15] and 80% in series [17]. In addition, the GI50 in series [18] was 1.4 nM; in series [21] it was 194 nM. Moreover, the AUC(0-t) in series [19] worked out at 464 ng·h/mL. For the same molecule, in series [20], the bioavailability amounted to 35%.
